Assay results pooled from the literature.
Lines come from different studies, so protocols differ.

C=CC(=O)NC1CCN(c2ncc3ncnc(Nc4ccc(Oc5ccc6c(c5)ncn6C)c(C)c4)c3n2)CC1 — EC50 (EKVX; cell growth or viability): 0.0025 µM
CNc1ccnc(SCC(=O)c2ccccc2)c1C#N — EC50 (Leishmania infantum; parasite growth; mouse Macrophage; intracellular, amastigote): > 64 µM
Cl.O=C(O)CNC(=O)c1ccc(NC(=O)c2cc(Br)c(Br)[nH]2)c(N2CCNCC2)c1 — MIC (Klebsiella aerogenes; microbial growth, broth dilution; ATCC13408): > 32 µg/mL
CC(=NNC(=O)COc1ccc2c(C)c(Cc3ccccc3)c(=O)oc2c1C)c1ccc(Br)cc1 — viability (HCT-116; cell growth or viability, MTT; 6.3 µg/mL): 49.9%
O=C(O)c1cn(C2CC2)c2cc(N3CCNCC3)c(F)cc2c1=O — MIC (Klebsiella aerogenes; microbial growth; ATCC35029): 2 µM
CC(C)(C)OC(=O)N[C@H]1CCN(c2cc(C(=O)NCC(=O)O)ccc2NC(=O)c2cc(Br)c(Br)[nH]2)C1 — MIC (Klebsiella aerogenes; microbial growth, broth dilution; ATCC13408): > 32 µg/mL
Cc1cc(C)c(C#N)c(SCC(=O)c2ccccn2)n1 — EC50 (Leishmania infantum; parasite growth; mouse Macrophage; intracellular, amastigote): 45.5 µM
C=CC(=O)c1cccnc1Nc1cc(C(F)(F)F)ccc1OC — GI50 (U-87 MG; cell growth or viability, SRB; 48 h): 7.72 µM
Cl.N[C@H]1CCN(c2cc(C(=O)NCC(=O)O)ccc2NC(=O)c2cc(Br)c(Br)[nH]2)C1 — MIC (Klebsiella aerogenes; microbial growth, broth dilution; ATCC13408): > 32 µg/mL
C=CC(=O)c1cccnc1Nc1cccc(C(F)(F)F)c1 — GI50 (U-87 MG; cell growth or viability, SRB; 48 h): 7.51 µM
COc1cccc(C(=O)COc2nc(C)cc(C)c2C#N)c1 — EC50 (Leishmania infantum; parasite growth; mouse Macrophage; intracellular, amastigote): > 64 µM
Cc1[nH]c(C(=O)Nc2ccc(C(=O)NCC(=O)O)cc2N2CCN(C(=O)OC(C)(C)C)CC2)c(Cl)c1Cl — MIC (Klebsiella aerogenes; microbial growth, broth dilution; ATCC13408): > 32 µg/mL
